Data taken from ChEMBL document CHEMBL1138007, “Examining the correlations between GSK-3 inhibitory properties and anti-convulsant efficacy of valproate and valproate-related compounds” (Bioorg Med Chem Lett, 2004).
The source made the active and inactive calls. The calls are words filed in the database; no cut-off is given here.

Experiments:
[1] = biological target: Glycogen synthase kinase-3 alpha (Homo sapiens) (UniProt P49840); assay: Inhibitory activity against Glycogen synthase kinase-3 alpha, expressed as percent control; set-up: concentration or dose not given beside the values
In short: (§1)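 Recombinant GSK-3α or β, preincubated with compound (0-4 mM), then given phospho-glycogen synthase peptide-2 substrate and [γ-³²P]-ATP plus unlabelled ATP. Buffer: 20 mM MOPS, 0.25 mM Mg acetate, 5 mM MgCl₂, 5 mM β-glycerophosphate, 1 mM EGTA, 0.25 mM Na₃VO₄, 0.25 mM DTT. Reaction ran 30 min at 30 °C, then was spotted on phosphocellulose, acid-washed and scintillation-counted. Background-subtracted counts were normalized to uninhibited activity.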

[2] = Inhibitory activity against Glycogen synthase kinase-3 beta, expressed as percent control; set-up: concentration or dose not given beside the values; in short: as §1
[3] = Anti-convulsant activity in experimental animal model; +++ = more effective; format: functional
[4] = Inhibitory activity (20 mM) against Glycogen synthase kinase-3 beta, expressed as percent control; set-up: scale not given: the % may be the effect or the level left
[5] = Anti-convulsant activity in experimental animal model; ++ = relative to valproate; format: functional
[6] = Inhibitory activity (4 mM) against Glycogen synthase kinase-3 beta, expressed as percent control; set-up: scale not given: the % may be the effect or the level left; conditions: in the assay text read “(0.5 mM)” for “(4 mM)”; in short: as §1
[7] = biological target: Glycogen synthase kinase-3 alpha (Homo sapiens) (UniProt P49840); assay: Inhibitory activity (4 mM) against Glycogen synthase kinase-3 alpha, expressed as percent control; set-up: scale not given: the % may be the effect or the level left; in short: as §1
[8] = Inhibitory activity (0.5 mM) against Glycogen synthase kinase-3 beta, expressed as percent control; set-up: scale not given: the % may be the effect or the level left; in short: as §1
[9] = biological target: Glycogen synthase kinase-3 alpha (Homo sapiens) (UniProt P49840); assay: Inhibitory activity (0.5 mM) against Glycogen synthase kinase-3 alpha, expressed as percent control; set-up: scale not given: the % may be the effect or the level left; in short: as §1
[10] = Anti-convulsant activity in experimental animal model; + = less effective; format: functional

Chain of Glycogen synthase kinase-3 alpha (Homo sapiens) (P49840 2-483 limits assumed): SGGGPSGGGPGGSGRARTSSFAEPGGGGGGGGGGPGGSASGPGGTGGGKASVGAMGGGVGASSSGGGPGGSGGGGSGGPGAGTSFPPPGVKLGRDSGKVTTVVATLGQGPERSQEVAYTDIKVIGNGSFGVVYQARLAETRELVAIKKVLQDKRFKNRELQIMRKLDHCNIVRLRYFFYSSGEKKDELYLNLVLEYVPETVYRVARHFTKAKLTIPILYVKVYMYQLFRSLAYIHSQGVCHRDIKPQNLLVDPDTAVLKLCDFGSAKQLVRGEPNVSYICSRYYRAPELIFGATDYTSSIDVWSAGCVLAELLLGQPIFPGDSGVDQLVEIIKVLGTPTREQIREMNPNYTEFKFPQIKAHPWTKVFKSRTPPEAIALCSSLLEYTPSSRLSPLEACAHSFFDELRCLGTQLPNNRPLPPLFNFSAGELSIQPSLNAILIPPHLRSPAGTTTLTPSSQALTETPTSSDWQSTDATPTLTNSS

Row | SMILES | Control [1] [%] | Control [2] [%] | other results
1 | [Cl-].[Li+] |  |  | Control [4]: 19.5%
2 | C=CCC(CCC)C(=O)OC (stereo not given) | 99.9 | 123 | 
3 | O=C1NC(=O)C(c2ccccc2[N+](=O)[O-])=C1Nc1ccc(O)c(Cl)c1 |  |  | Control [4]: 4.6%
4 | C=CCC(CCC)C(=O)O (stereo not given) | 99.2 | 57.7 | Activity [3]: Active
5 | CCCC(C)(CCC)C(=O)OC | 99.7 | 122 | 
6 | CC/C=C(\CCC)C(=O)O | 100 | 91.3 | Activity [5]: Active
7 | CC/C=C(\CCC)C(=O)OC | 61.3 | 33.3 | 
8 | CCC(CC)C(=O)O |  |  | Control [6]: 56.1%; Control [7]: 0.5%; Control [8]: 56.1%; Control [9]: 88.3%; Activity [10]: Weak activity

The next lines start with results.

Row | Control [1] [%] | Control [2] [%] | SMILES | other results
9 | 87.9 | 110 | C=CCC(CCC)C(=O)OC(C)C (stereo not given) | 
10 | 67.4 | 24.8 | CCCC(C)(CCC)C(=O)O | Activity [3]: Active
11 | 104 | 81.8 | CCCC(CCC)C(=O)OC | 
12 | 80.4 | 35.5 | CCCC(CCC)C(=O)O | Activity [5]: Active
13 | 96.6 | 83.9 | CCCC(CCC)C(N)=O | Activity [3]: Active
14 | 54.2 | 49.1 | CCCC(CCC)C(=O)NO | Activity [3]: Active
